Here are results for 37 compounds from paper PMC11365375 (Acta Pharmaceutica Sinica. B, 2024).

For series [1], the system named is H460^R231Q cells. Description: Cell proliferation assay. The class given is cell-based, human. The settings on record: for IC50: Homo sapiens, 72 h, read-out: H460^R231Q (IC50, μmol/L). Put shortly:
(§1)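 Human NCI-H460 NSCLC cells engineered to express wild-type or R231Q DOT1L (aa 1–416) were grown in RPMI 1640 with 10% FBS. Cells were seeded in 96-well plates and exposed to a range of test compound concentrations for 72 h at 37 °C, 5% CO₂. Growth was read by CCK-8 on a plate reader, and IC50 values were derived from the dose–response.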

The test system of series [2] is H460^WT cells. Description: Cell proliferation assay. The settings on record: Homo sapiens, 72 h, read-out: H460^WT (IC50, μmol/L). The class given is cell-based. Put shortly:
as §1

For series [3], the system named is DOT1L^R231Q mediated H3K79me2 level in H460^R231Q cells. Description: Quantitative Western blot analysis of H3K79me2 level in H460^R231Q cells. The class given is cell-based, human. Put shortly: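 H460^R231Q cells were treated with test compound, and histones were extracted with a total histone extraction kit; protein was quantified by BCA. Extracts were resolved on 8–15% SDS-PAGE, transferred to PVDF and probed for H3K79me2 and histone H3, with ECL/X-ray film detection. Band densities were quantified, and H3K79me2 was normalised to H3. The dimethylation index was the compound value divided by the SGC0946 (positive control) value.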

For series [4] the following is noted: cited from earlier work.

As to `CN(C[C@H]1O[C@@H](n2cnc3c(N)ncnc32)[C@H](O)[C@@H]1O)C1CC2CN(C(=O)Nc3ccc(C(C)(C)C)cc3)CC2C1` (stereo partly shown) [Compound 1], the IC50 in series [1] is 77.6 ± 3.18 µmol/L; in series [2], above 100 µmol/L. Take `CC(C)N(C[C@H]1O[C@@H](n2cnc3c(N)ncnc32)[C@H](O)[C@@H]1O)C1CC2CN(C(=O)Nc3ccc(C(C)(C)C)cc3)CC2C1` (stereo partly shown) [Compound 2]: the IC50 in series [1] was 40.1 ± 3.73 µmol/L; in series [2], above 100 µmol/L.

As for `CC(C)N(C[C@H]1O[C@@H](n2cnc3c(N)ncnc32)[C@H](O)[C@@H]1O)C1CC2CN(C(=O)Nc3ccc(Br)cc3)CC2C1` (stereo partly shown) [Compound 3], the IC50 was 48.8 ± 2.76 µmol/L in series [1] and above 100 µmol/L in series [2]. Regarding `COc1ccc(NC(=O)N2CC3CC(N(C[C@H]4O[C@@H](n5cnc6c(N)ncnc65)[C@H](O)[C@@H]4O)C(C)C)CC3C2)cc1` (stereo partly shown) [Compound 4], the IC50 is 60 ± 5.84 µmol/L in series [1] and above 100 µmol/L in series [2]. In the case of `CC(C)N(C[C@H]1O[C@@H](n2cnc3c(N)ncnc32)[C@H](O)[C@@H]1O)C1CC2CN(C(=O)Nc3ccc(NC(=O)C(C)(C)C)cc3)CC2C1` (stereo partly shown) [Compound 5], the IC50 in series [1] was 37.9 ± 3.09 µmol/L; in series [2], above 100 µmol/L. Further, in series [3] (H3K79me2 level, H460^R231Q cells), the “inhibitory activity against DOT1L^R231Q in WB assay” value is on record as “moderate inhibitory activity”. On to `COc1ccc(CN2CC3CC(N(C[C@H]4O[C@@H](n5cnc6c(N)ncnc65)[C@H](O)[C@@H]4O)C(C)C)CC3C2)cc1Br` (stereo partly shown) [Compound 8], for which the IC50 was 85.8 ± 6.87 µmol/L in series [1] and above 100 µmol/L in series [2]. On the same counts, the results for `COc1cc(CN2CC3CC(N(C[C@H]4O[C@@H](n5cnc6c(N)ncnc65)[C@H](O)[C@@H]4O)C(C)C)CC3C2)cc(OC)c1OC` (stereo partly shown) [Compound 10] are 95.9 ± 4.26 µmol/L and above 100 µmol/L. The like results for `CC(C)N(C[C@H]1O[C@@H](n2cnc3c(N)ncnc32)[C@H](O)[C@@H]1O)C1CC2CN(Cc3c(F)cc(Br)cc3F)CC2C1` (stereo partly shown) [Compound 11] were, in that order, 68.2 ± 3.03 µmol/L and above 100 µmol/L. Consider `CC(C)N(CCC1CC2CN(C(=O)Nc3ccc(C(C)(C)C)cc3)CC2C1)C[C@H]1O[C@@H](n2cnc3c(N)ncnc32)[C@H](O)[C@@H]1O` (stereo partly shown) [Compound 12], for which, in series [1], the IC50 is above 100 µmol/L.

With `CC(C)N(CCC1CC2CN(C(=O)Nc3ccc(Br)cc3)CC2C1)C[C@H]1O[C@@H](n2cnc3c(N)ncnc32)[C@H](O)[C@@H]1O` (stereo partly shown) [Compound 13], the IC50 in series [1] came out at 87.2 ± 7.63 µmol/L. On the same count and under the same terms, as for `CC(C)N(CCC1CC2CN(C(=O)Nc3ccc(NC(=O)C(C)(C)C)cc3)CC2C1)C[C@H]1O[C@@H](n2cnc3c(N)ncnc32)[C@H](O)[C@@H]1O` (stereo partly shown) [Compound 14], the figure is above 100 µmol/L; as for `CC(C)N(CCC1CC2CN(Cc3ccc(C#N)cc3)CC2C1)C[C@H]1O[C@@H](n2cnc3c(N)ncnc32)[C@H](O)[C@@H]1O` (stereo partly shown) [Compound 16], 96.6 ± 5.07 µmol/L. On the same count and under the same terms, in the case of `CC(C)N(CCC1CC2CN(Cc3ccc(F)c(F)c3)CC2C1)C[C@H]1O[C@@H](n2cnc3c(N)ncnc32)[C@H](O)[C@@H]1O` (stereo partly shown) [Compound 17] it was 82 ± 3.25 µmol/L; in that of `COC(=O)CN(C[C@H]1O[C@@H](n2cnc3c(N)ncnc32)[C@H](O)[C@@H]1O)C1CC2CN(C(=O)Nc3ccc(NC(=O)C(C)(C)C)cc3)CC2C1` (stereo partly shown) [Compound 19], above 100 µmol/L; in that of `CC(C)(C)C(=O)Nc1ccc(NC(=O)N2CC3CC(N(CC(=O)NC4CC4)C[C@H]4O[C@@H](n5cnc6c(N)ncnc65)[C@H](O)[C@@H]4O)CC3C2)cc1` (stereo partly shown) [Compound 20], 52.7 ± 2.99 µmol/L. Take `CN(C)C(=O)CN(C[C@H]1O[C@@H](n2cnc3c(N)ncnc32)[C@H](O)[C@@H]1O)C1CC2CN(C(=O)Nc3ccc(NC(=O)C(C)(C)C)cc3)CC2C1` (stereo partly shown) [Compound 21]: in series [1], the IC50 is 72.5 ± 4.5 µmol/L.

Take `CC(C)(C)C(=O)Nc1ccc(NC(=O)N2CC3CC(N(CC(=O)N4CCSCC4)C[C@H]4O[C@@H](n5cnc6c(N)ncnc65)[C@H](O)[C@@H]4O)CC3C2)cc1` (stereo partly shown) [Compound 22]: the IC50 in series [1] came to 44.6 ± 3.87 µmol/L. Still for that read-out and setting: in the case of `CN(C[C@H]1O[C@@H](n2cnc3c(N)ncnc32)[C@H](O)[C@@H]1O)C1CCN(Cc2nc3cc(NC(=O)C(C)(C)C)ccc3[nH]2)CC1` [Compound 23] it was 34.8 ± 1.92 µmol/L; in that of `COC(=O)CN(C[C@H]1O[C@@H](n2cnc3c(N)ncnc32)[C@H](O)[C@@H]1O)C1CCN(Cc2nc3cc(NC(=O)C(C)(C)C)ccc3[nH]2)CC1` [Compound 24], 94 ± 7.07 µmol/L; in that of `CN(C)C(=O)CN(C[C@H]1O[C@@H](n2cnc3c(N)ncnc32)[C@H](O)[C@@H]1O)C1CCN(Cc2nc3cc(NC(=O)C(C)(C)C)ccc3[nH]2)CC1` [Compound 25], 70 ± 2.44 µmol/L. For the compound `CC(C)(C)C(=O)Nc1ccc2nc(CN3CCC(N(CC(=O)N4CCCC4)C[C@H]4O[C@@H](n5cnc6c(N)ncnc65)[C@H](O)[C@@H]4O)CC3)[nH]c2c1` [Compound 26], the IC50 in series [1] amounted to 46.7 ± 2.69 µmol/L. With `CC1CCN(C(=O)CN(C[C@H]2O[C@@H](n3cnc4c(N)ncnc43)[C@H](O)[C@@H]2O)C2CCN(Cc3nc4ccc(NC(=O)C(C)(C)C)cc4[nH]3)CC2)CC1` [Compound 27], the IC50 in series [1] turned out to be 46.7 ± 3.7 µmol/L. The same measure, in the same setting: as for `CC(C)(C)C(=O)Nc1ccc2nc(CN3CCC(N(CC(=O)N4CCC(O)CC4)C[C@H]4O[C@@H](n5cnc6c(N)ncnc65)[C@H](O)[C@@H]4O)CC3)[nH]c2c1` [Compound 28], the figure is 22.5 ± 1.81 µmol/L. Consider `CCN1CCN(C(=O)CN(C[C@H]2O[C@@H](n3cnc4c(N)ncnc43)[C@H](O)[C@@H]2O)C2CCN(Cc3nc4ccc(NC(=O)C(C)(C)C)cc4[nH]3)CC2)CC1` [Compound 29], for which the IC50 in series [1] was determined as 29.2 ± 1.63 µmol/L. The same measure, in the same setting: as for `CC(C)(C)C(=O)Nc1ccc2nc(CN3CCC(N(CC(=O)N4CCOCC4)C[C@H]4O[C@@H](n5cnc6c(N)ncnc65)[C@H](O)[C@@H]4O)CC3)[nH]c2c1` [Compound 30], the figure is 46.1 ± 3 µmol/L; as for `CC(C)(C)C(=O)Nc1ccc2nc(CN3CCC(N(CC(=O)NCc4ccco4)C[C@H]4O[C@@H](n5cnc6c(N)ncnc65)[C@H](O)[C@@H]4O)CC3)[nH]c2c1` [Compound 31], above 100 µmol/L. As for `CC(C)(C)C(=O)Nc1ccc2[nH]c(CN3CCC(N(CCC(=O)NCC4CCCO4)C[C@H]4O[C@@H](n5cnc6c(N)ncnc65)[C@H](O)[C@@H]4O)CC3)nc2c1` (stereo partly shown) [Compound 32], in series [1], the IC50 amounted to 96.5 ± 5.45 µmol/L. `CC(C)NC(=O)CCN(C[C@H]1O[C@@H](n2cnc3c(N)ncnc32)[C@H](O)[C@@H]1O)C1CCN(Cc2nc3cc(NC(=O)C(C)(C)C)ccc3[nH]2)CC1` [Compound 33]: the IC50 in series [1] was 73 ± 5.07 µmol/L.

With `CC(C)(C)C(=O)Nc1ccc2[nH]c(CN3CCC(N(CCC(=O)N4CCS(=O)(=O)CC4)C[C@H]4O[C@@H](n5cnc6c(N)ncnc65)[C@H](O)[C@@H]4O)CC3)nc2c1` [Compound 34], the IC50 in series [1] is 59.4 ± 4.38 µmol/L. As to `CC(C)(C)C(=O)Nc1ccc2[nH]c(CN3CCC(N(CCC(=O)N4CCSCC4)C[C@H]4O[C@@H](n5cnc6c(N)ncnc65)[C@H](O)[C@@H]4O)CC3)nc2c1` [Compound 35], the IC50 in series [1] was found to be 18.6 ± 0.94 µmol/L.

On to `CC(C)(C)C(=O)Nc1ccc2[nH]c(CN3CCC(N(CCCN4CCC(O)CC4)C[C@H]4O[C@@H](n5cnc6c(N)ncnc65)[C@H](O)[C@@H]4O)CC3)nc2c1` [Compound 36], for which, in series [1], the IC50 was 8.76 ± 0.61 µmol/L. In series [3] (5 μmol/L, WB), the “H3K79me2 level mediated by DOT1L^R231Q” value is “significantly reduced”. For the compound `CC1CCN(CCCN(C[C@H]2O[C@@H](n3cnc4c(N)ncnc43)[C@H](O)[C@@H]2O)C2CCN(Cc3nc4cc(NC(=O)C(C)(C)C)ccc4[nH]3)CC2)CC1` [Compound 38], in series [1], the IC50 turned out to be 43.1 ± 1.88 µmol/L. On to `CCN1CCN(CCCN(C[C@H]2O[C@@H](n3cnc4c(N)ncnc43)[C@H](O)[C@@H]2O)C2CCN(Cc3nc4cc(NC(=O)C(C)(C)C)ccc4[nH]3)CC2)CC1` [Compound 39], for which, in series [1], the IC50 was 27.6 ± 1.31 µmol/L. Moreover, the “fold decreased activity against H460^R231Q cells” value in series [1] (versus 37) was determined as 4 fold. For `COC(=O)C1CCN(CCCN(C[C@H]2O[C@@H](n3cnc4c(N)ncnc43)[C@H](O)[C@@H]2O)C2CCN(Cc3nc4cc(NC(=O)C(C)(C)C)ccc4[nH]3)CC2)CC1` [Compound 40], the IC50 in series [1] stood at 55.3 ± 5.49 µmol/L. As for `COC1(OC)CCN(CCCN(C[C@H]2O[C@@H](n3cnc4c(N)ncnc43)[C@H](O)[C@@H]2O)C2CCN(Cc3nc4cc(NC(=O)C(C)(C)C)ccc4[nH]3)CC2)CC1` [Compound 41], the IC50 in series [1] worked out at 32.5 ± 3.56 µmol/L. Same read-out and setting: as for `CCN(CC)CCCN(C[C@H]1O[C@@H](n2cnc3c(N)ncnc32)[C@H](O)[C@@H]1O)C1CCN(Cc2nc3ccc(NC(=O)C(C)(C)C)cc3[nH]2)CC1` [Compound 42], the figure is 73.3 ± 3.18 µmol/L. By clearance is commonly meant the rate of elimination divided by the concentration. Turning to `CC(C)N(C[C@H]1O[C@@H](n2cnc3c(N)ncnc32)[C@H](O)[C@@H]1O)[C@H]1C[C@@H](CCc2nc3cc(C(C)(C)C)ccc3[nH]2)C1` [EPZ5676], in series [4], the clearance is 4.08 L/h/kg and the “oral bioavailability (F)” value was 0%.
